Test results as given in ChEMBL document CHEMBL5046259, “Cannabinoids Block Cellular Entry of SARS-CoV-2 and the Emerging Variants” (J Nat Prod, 2022).
Converted amounts (≈) assume the structure as drawn.

What was measured:
Format in all cases: functional, organism-based
SARS-CoV-2 [1] = experiment: Antiviral activity against pseudovirus SARS-CoV-2 spike protein infected in HEK293T cells overexpressing ACE2 assessed as inhibition on pseudovirus infection incubated for 45 hrs by fluorescence microscopy; details: Severe acute respiratory syndrome coronavirus 2, HEK-293T
Outline: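 293T-ACE2 cells were seeded at 10 000 per well. Spike-pseudotyped lentivirus carrying a GFP reporter was mixed with 2-fold serial dilutions of compound (in DMSO) or vehicle for 1 h at 37 °C, then added to cells with 5 μg/mL Polybrene. After 44 h, cells were fixed and DAPI-stained. Total GFP area was normalized to DAPI and to vehicle (n = 3). IC50 came from a three-parameter logistic fit.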

SARS-CoV-2 [2] = experiment: Antiviral activity against SARS-CoV-2 variant B.1.351 strain infected in African green monkey Vero E6 cells assessed as inhibition of viral entry incubated for 1 hr prior to infection and measured after 48 hrs by Focus forming assay; details: Severe acute respiratory syndrome coronavirus 2, B.1.351, Vero C1008
SARS-CoV-2 [3] = experiment: Antiviral activity against SARS-CoV-2 variant B.1.1.7 strain infected in African green monkey Vero E6 cells assessed as inhibition of viral entry incubated for 1 hr proir to infection and measured after 48 hrs by Focus forming assay; details: Severe acute respiratory syndrome coronavirus 2, B.1.1.7, Vero C1008

## C=C(C)[C@@H]1CCC(C)=C[C@H]1c1c(O)cc(CCCCC)c(C(=O)O)c1O [CANNABIDIOLIC ACID]
SARS-CoV-2 [1]
  IC50: 7.7 µg/mL (≈ 21.5 µM)
SARS-CoV-2 [2]
  IC50: 19 µg/mL (≈ 53 µM)
SARS-CoV-2 [3]
  IC50: 11 µg/mL (≈ 30.7 µM)

## CCCCCc1cc(O)c(C/C=C(\C)CCC=C(C)C)c(O)c1C(=O)O [CANNABIGEROLIC ACID]
SARS-CoV-2 [1]
  IC50: 8.4 µg/mL (≈ 23.3 µM)
SARS-CoV-2 [2]
  IC50: 35 µg/mL (≈ 97.1 µM)
SARS-CoV-2 [3]
  IC50: 26 µg/mL (≈ 72.1 µM)
